Assay results of several laboratories.
Compare with care: the assays were run in different laboratories.
Target: Tyrosine-protein kinase Lck (LCK, Homo sapiens, UniProt P06239)

effect on	technique	tested at	remaining binding	SMILES
binding	–	1 µM	94%	COc1ccnn2ncc(-c3ccnc(N(C)C)n3)c12
cell-free assay	competition with immobilised ligand	1 µM	100%	CCCOc1ccc([C@@H]2[C@@H](C(=O)O)[C@H](c3ccc4c(c3)OCO4)CN2CC(=O)Nc2c(CC)cccc2CC)cc1
binding	competition with immobilised ligand	1 µM	90%	C=CC(=O)N1CCC(C(=O)NCC(=O)N2CCN(c3nc(-c4cnc(N)nc4C(F)F)nc(N4CCOCC4)n3)CC2)CC1
binding	–	1 µM	89%	CN(CCCC(F)(F)F)c1nccc(-c2cnn3ncccc23)n1
binding	competition with immobilised ligand	1 µM	100%	COc1cnc(Nc2cccc(S(N)(=O)=O)c2)nc1N1CCN(c2ccccc2)C(=O)C1
cell-free assay	competition with immobilised ligand	5 µM	35%	FC(F)(F)Oc1cccc(-c2cnc3ccc(-c4ccncc4)nn23)c1
binding	competition with immobilised ligand	1 µM	100%	Nc1ncc2c(n1)-c1c([nH]c3ccc(C#CC4CC4)cc13)CCCC2
cell-free assay	competition with immobilised ligand	0.1 µM	87%	CNC(=O)c1ccc(Nc2ncc(C(F)(F)F)c(NCc3nccnc3N(C)S(C)(=O)=O)n2)cc1
binding	competition with immobilised ligand	1 µM	100%	O=C(NCCCN1CCOCC1)c1ccc(Nc2ncc(Cl)c(-c3ccc(Cl)s3)n2)cc1
cell-free assay	competition with immobilised ligand	1 µM	100%	COc1ccc2c(c1)O[C@@H](c1ccc(OC)c(OC)c1)C[C@H]2NC(=O)C1(c2ccc3c(c2)OC(F)(F)O3)CC1
binding	–	1 µM	98%	C[C@H]1CCN(c2nccc(-c3cnn4ncccc34)n2)C1
binding	competition with immobilised ligand	1 µM	76%	O=C(NCCCN1CCOCC1)c1ccc(Nc2nccc(-c3cc4ccccc4s3)n2)cc1
binding	competition with immobilised ligand	1 µM	22%	CCN1CCN(Cc2ccc(C(=O)Nc3ccc(C)c(Oc4ccc5c(c4)CC(=O)N5)c3)cc2C(F)(F)F)CC1
binding	competition with immobilised ligand	1 µM	2.7%	Cc1cnc(Nc2ccc(C(=O)N3CCC(N4CCCC4)CC3)cc2)nc1-c1cc2ccccc2s1
cell-free assay	competition with immobilised ligand	1 µM	100%	CC1=C(C#N)[C@@H](c2ccc3[nH]nc(C)c3c2)C(C#N)=C(c2ccc(Cl)cc2)N1
binding	competition with immobilised ligand	1 µM	100%	O=C(Nc1c[nH]nc1C(=O)NC1CCNCC1)c1cc(F)cc(F)c1
